Experimental data: PubChem BioAssay
Calls of active or inactive are those of the source.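 How the source made its calls, unless noted: active means inhibition at or above 50% relative to wild type and mutant plate controls; inactive means inhibition below 50%.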

Tests used:
[1] = inhibitors of TNFa-induced NFkB p65 translocation, primary screen, imaging, HUVEC, MLSMR starter and 10KST1 sets (AID 438;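 active means inhibition above 20% together with a positive visual image hit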;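 further: compound added about 3h40 before a 20 min TNFalpha stimulation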;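 on inhibition: signal is the nuclear over cytoplasmic p65 intensity ratio per well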); conditions: HUVEC TNFa-induced p65 nuclear translocation; cell count: measured here: nuclei count (cytotoxicity indicator), at 2.08 µM; inhibition: at 2 µM, stronger effect = higher value, 0% TNFa-plus-vehicle, 100% no-TNFa wells
[2] = inhibitors of E-selectin induction by TNFa, primary screen, imaging, HUVEC, immunofluorescence, MLSMR starter and 10KST1 sets (AID 487;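 active means visually confirmed hit in the image check and inhibition above 20%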;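 on inhibition: signal is fraction of cell area covered by stained E-selectin grains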;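 on nuclei count: 100% = median nuclei count of all wells on the same plate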); conditions: HUVEC TNFalpha-induced E-selectin immunofluorescence imaging, at 2 µM; inhibition: stronger effect = higher value; nuclei count: measured here: cell number, toxicity
[3] = DUSP6 inhibitors restoring Erk phosphorylation by chemical complementation, primary imaging in DUSP6-transfected HeLa (AID 609;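 active means compounds giving at least 50% inhibition in the cell-based MKP-3 phosphatase rescue imaging test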;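 on inhibition: phospho-Erk level distribution per well compared with pooled transfected vehicle control wells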); conditions: HeLa MKP-3 transfected, phospho-Erk imaging KS statistic, at 10 µM, cells stimulated with TPA for 15 min
[4] = molecular target: Dual specificity protein phosphatase 6 (Homo sapiens) (UniProt Q16828); experiment: as above; conditions: HeLa MKP-3 transfected, phospho-Erk imaging KS statistic; at 10 µM; stronger effect = higher value; cells stimulated with TPA for 15 min
Dual specificity protein phosphatase 6 (Homo sapiens), sequence (Q16828 whole entry, looked up): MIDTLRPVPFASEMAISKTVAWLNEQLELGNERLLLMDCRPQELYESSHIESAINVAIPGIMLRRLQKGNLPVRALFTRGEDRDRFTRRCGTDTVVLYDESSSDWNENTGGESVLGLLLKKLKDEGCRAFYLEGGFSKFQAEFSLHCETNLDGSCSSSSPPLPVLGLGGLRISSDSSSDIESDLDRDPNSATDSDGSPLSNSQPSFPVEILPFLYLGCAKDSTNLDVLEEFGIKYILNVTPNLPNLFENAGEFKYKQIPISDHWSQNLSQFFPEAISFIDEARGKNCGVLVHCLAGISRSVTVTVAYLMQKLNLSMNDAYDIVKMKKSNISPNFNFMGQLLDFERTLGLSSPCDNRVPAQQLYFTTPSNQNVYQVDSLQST

[5] = molecular target: Voltage-gated potassium channel subunit beta-2 (Rattus norvegicus) (UniProt P62483); experiment: KvBeta enzyme negative modulators, primary screen, biochemical, NADPH fluorescence (AID 622;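 active means fluorescence slope higher than the sample average by over 3 SD, cut at about -0.22 in these data, passing the limit was not always enough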;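 further: slope of raw intensity against log time taken from 70 to 1610 s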); conditions: recombinant KvBeta, 4-cyanobenzaldehyde reduction, at 10 µM, stronger effect = higher value
Voltage-gated potassium channel subunit beta-2 (Rattus norvegicus), sequence (P62483 whole entry, looked up): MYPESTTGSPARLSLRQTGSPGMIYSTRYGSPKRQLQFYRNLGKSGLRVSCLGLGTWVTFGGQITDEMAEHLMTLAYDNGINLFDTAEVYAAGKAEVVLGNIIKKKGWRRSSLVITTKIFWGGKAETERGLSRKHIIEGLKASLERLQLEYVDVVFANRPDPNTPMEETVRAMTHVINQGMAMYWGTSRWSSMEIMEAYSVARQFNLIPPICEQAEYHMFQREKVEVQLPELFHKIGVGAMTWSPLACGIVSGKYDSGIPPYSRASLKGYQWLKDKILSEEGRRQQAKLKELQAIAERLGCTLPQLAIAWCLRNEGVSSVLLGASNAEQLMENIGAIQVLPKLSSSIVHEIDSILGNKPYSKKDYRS

[6] = molecular target: Voltage-gated potassium channel subunit beta-2 (Rattus norvegicus) (UniProt P62483); experiment: KvBeta positive modulators, primary screen, biochemical, NADPH fluorescence (AID 623;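 active means NADPH fluorescence slope more negative than the mean of all samples by about 3 SD, 99.7% confidence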;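 further: fluorescence intensity change per second fitted from 20 to 320 s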); conditions: Recombinant KvBeta, NADPH fluorescence decrease slope, 10 min; at 10 µM; stronger effect = lower value
[7] = molecular target: Alpha-2C adrenergic receptor (Homo sapiens) (UniProt P18825); experiment: modulators of alpha2C/GIRK thallium flux, primary screen, cell-based, HEK293 alpha2C/GIRK1/2 (AID 624;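 active means fluorescence slope after compound addition differing from the mean of all screened samples at 99.7% confidence, in either direction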;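 further: slope of fluorescence ratio to pre-addition baseline per second over 15 to 24 s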); conditions: thallium flux BTC fluorescence, at 10 µM, actives lie on both sides
Alpha-2C adrenergic receptor (Homo sapiens), sequence (P18825 whole entry, looked up): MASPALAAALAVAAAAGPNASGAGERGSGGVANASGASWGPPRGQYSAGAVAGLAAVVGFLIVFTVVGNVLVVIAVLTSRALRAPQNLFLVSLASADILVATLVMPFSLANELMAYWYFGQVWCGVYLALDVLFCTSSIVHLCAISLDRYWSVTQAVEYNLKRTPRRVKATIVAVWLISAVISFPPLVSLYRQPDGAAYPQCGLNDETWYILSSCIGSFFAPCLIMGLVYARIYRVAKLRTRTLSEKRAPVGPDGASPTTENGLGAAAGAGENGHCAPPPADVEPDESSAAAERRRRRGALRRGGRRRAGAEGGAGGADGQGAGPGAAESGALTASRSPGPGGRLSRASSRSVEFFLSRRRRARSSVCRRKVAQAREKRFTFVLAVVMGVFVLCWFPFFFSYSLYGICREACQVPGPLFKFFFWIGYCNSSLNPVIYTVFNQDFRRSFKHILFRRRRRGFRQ

[8] = inhibitors of larval lipid processing in zebrafish, primary screen, whole organism, PED6 fluorescence, gall bladder and intestine (AID 686;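 active means a full or partial loss of lipid-probe fluorescence in the fish gall bladder, intestine or both, judged by eye; inactive means no fluorescence loss, or compound toxic to the fish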;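 further: larvae 5 to 7 days old with five fish per well; signal comes from phospholipase A2 cleavage of quenched PED6 carried via bile; overnight exposure to compound and PED6 before scoring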); conditions: Zebrafish larvae PED6 lipid processing, fluorescence scoring; screened at 20 µM (by protocol)
Outline: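 Doses: 20 µM single dose. Test system: live zebrafish larvae aged 5-7 days, whole organism. Quantity: five larvae per well. Measured by: By-eye fluorescence microscopy. Reagent: ingested quenched lipid PED6 at 100 nM. Read-out: visual per-well fluorescence inhibition score. Times: overnight exposure of larvae to compound plus PED6.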

[9] = inhibitors of Chlamydomonas gravitaxis, primary screen, whole organism, Chlamydomonas reinhardtii, WT vs cilia-less mutant, absorbance, 96-well (AID 463189); conditions: OD600 absorbance, 2 days, at 10 µM, stronger effect = higher value;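 further: 0% = wild type cc124 cells in DMSO and 100% = ciliumless bld1 mutant cells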
[10] = measured here: cell density z-score
[11] = measured here: nuclear c-Myc green intensity z-score
[12] = measured here: nuclear pErk red intensity z-score, stronger effect = higher value

Row | SMILES | cell count [1] | inhibition [1] | inhibition [2] | nuclei count [2] [%] | z-score [3, 10] | z-score [3, 11] | z-score [3, 12] | inhibition [4] | fluorescence slope [5] | NADPH fluorescence slope [6] | slope [7] | outcome [8] | inhibition [9]
1 | CC1(C)CN(O)CCN1O | 325 | -5.3% (inactive) | -130% (inactive) | 104 | -0.173 | -0.721 | -0.0914 | -10.1% (inactive) | -0.452 (inactive) | -1.8e-06 (inactive) | 0.00611 (inactive) | inactive | 12% (inactive)
2 | Cc1ccc(NC(=O)CSC2=C(C#N)C(c3ccco3)C3=C(CCCC3=O)N2)cc1 (stereo unspecified) | 382 | 1.6% (inactive) | -118% (inactive) | 144 | 1.1 | -0.193 | -0.0699 | -0.584% (inactive) | -0.438 (inactive) | -5.7e-07 (inactive) | 0.00635 (inactive) | inactive | 32.7% (inactive)
3 | COc1ccc(-c2cn3ccsc3n2)cc1 | 536 | -3% (inactive) | -235% (inactive) | 197 | -1.31 | -1.4 | 1.15 | -8.95% (inactive) | -0.478 (inactive) | -0.000227 (inactive) | 0.00481 (inactive) | inactive | -19.1% (inactive)
4 | CCOc1cccc(-c2nnc3sc(C4CCCCC4)nn23)c1 | 683 | 1.1% (inactive) | 16.2% (inactive) | 160 | 1.83 | -1.11 | -1.63 | 15.5% (inactive) | -0.446 (inactive) | -0.000139 (inactive) | 0.00527 (inactive) | inactive; toxic | 36.1% (inactive)
5 | CCOC(=O)c1[nH]c2ccc(OC)cc2c1NC(=O)CN1CCN(c2ccccn2)CC1 | 551 | -8.8% (inactive) | -2.8% (inactive) | 157 | -0.126 | 0.554 | 1.04 | -14% (inactive) | -0.16 (inactive) | 2.2e-06 (inactive) | 0.00466 (inactive) | inactive | -9.68% (inactive)
6 | Nc1ccc2oc3ncccc3c(=O)c2c1 | 518 | -0.6% (inactive) | -52.6% (inactive) | 172 | 1.1 | -0.546 | -0.617 | 22.3% (inactive) | -0.511 (inactive) | -2.4e-05 (inactive) | 0.00436 (inactive) | inactive | -10.9% (inactive)
7 | COc1cccc(C2/C(=C(/O)c3cnn(-c4ccccc4)c3C)C(=O)C(=O)N2CCN(C)C)c1OC (stereo unspecified) | 502 | 6.3% (inactive) | -119% (inactive) | 152 | -0.295 | 0.206 | -1.1 | -7.01% (inactive) | -0.506 (inactive) | -2.1e-05 (inactive) | 0.00541 (inactive) | inactive | 8.54% (inactive)
8 | Cc1[nH]nc2cn[nH]c12 | 531 | -7.3% (inactive) | -92.8% (inactive) | 130 | -0.515 | 1.09 | 1.21 | -5.89% (inactive) | -0.526 (inactive) | -5.7e-05 (inactive) | 0.00413 (inactive) | inactive | 4.67% (inactive)
9 | COc1cc(C2C(C#N)=C(N)Oc3cc(C)n(Cc4ccccn4)c(=O)c32)cc2c1OCO2 (stereo unspecified) | 433 | 6.2% (inactive) | -56.2% (inactive) | 88.8 | -2.67 | -0.393 | 1.97 | 11.4% (inactive) | -0.442 (inactive) | -1.2e-05 (inactive) | 0.00753 (inactive) | inactive | -11.1% (inactive)
10 | Cc1cc(C)cc(CC2CC(=O)N(c3cc(C)on3)C2=O)c1 (stereo unspecified) | 491 | -7% (inactive) | -80.4% (inactive) | 132 | -0.204 | -0.209 | 1.15 | 3.66% (inactive) | -0.517 (inactive) | -6.6e-05 (inactive) | 0.00547 (inactive) | inactive | 2.69% (inactive)
11 | Fc1ccccc1-c1nc(N2CCCCC2)c2ccccc2n1 | 364 | -8.4% (inactive) | -149% (inactive) | 173 | 1.66 | 0.183 | -1.27 | 6.04% (inactive) | -0.447 (inactive) | -5.7e-06 (inactive) | 0.00522 (inactive) | inactive | 140% (active)
12 | CCC(=O)Nc1cc(-c2nn(C)c(=O)c3ccccc23)ccc1N1CCCCC1 | 527 | -10.5% (inactive) | -20.7% (inactive) | 161 | -0.258 | -0.867 | 0.981 | -3.5% (inactive) | -0.373 (inactive) | -2.2e-05 (inactive) | 0.00441 (inactive) | inactive | 25.8% (inactive)
13 | CN(C)c1ccc(-c2nn3c(-c4ccc(Cl)cc4)nnc3s2)cc1 | 615 | -7.8% (inactive) | -183% (inactive) | 147 | 0.167 | -0.869 | -2.02 | 19.1% (inactive) | -0.409 (inactive) | -0.000319 (inactive) | 0.00702 (inactive) | inactive | 14.6% (inactive)
14 | COC(=O)C(NC(C)=O)(Nc1ccccc1)C(=O)OC | 566 | -19.3% (inactive) | -259% (inactive) | 191 | 1.28 | -1.78 | -0.855 | 18.2% (inactive) | -0.532 (inactive) | -6.4e-05 (inactive) | 0.00504 (inactive) | inactive | 2.12% (inactive)
15 | Cc1cc(=O)oc(C)c1C(=O)NCCNC(=O)c1c(C)cc(=O)oc1C | 496 | -5.9% (inactive) | -127% (inactive) | 140 | 0.642 | -0.299 | 1.3 | -14% (inactive) | -0.534 (inactive) | -3.6e-05 (inactive) | 0.0046 (inactive) | inactive | -8.5% (inactive)
16 | COc1ccc(CCNC2CC(C)N(C)CC2C)cc1OC (stereo unspecified) | 549 | -11.3% (inactive) | -75.9% (inactive) | 170 | 0.099 | -0.11 | 2.07 | -0.608% (inactive) | -0.515 (inactive) | -3e-05 (inactive) | 0.00466 (inactive) | inactive | 12.3% (inactive)
17 | Cn1c(N2CCOCC2)nc2c1c(=O)n(Cc1ccc(Cl)c(Cl)c1)c(=O)n2C | 616 | -1.9% (inactive) | -39.8% (inactive) | 146 | -0.645 | 0.0379 | -0.103 | 2.46% (inactive) | -0.474 (inactive) | -0.000203 (inactive) | 0.00465 (inactive) | inactive | 24.4% (inactive)
18 | CCNc1nc(Oc2ccccc2)nc(OC(C)C(=O)OCC)n1 (stereo unspecified) | 674 | 1.4% (inactive) | -19.3% (inactive) | 172 | -0.682 | -0.0206 | 2.56 | -2.07% (inactive) | -0.532 (inactive) | -6.7e-05 (inactive) | 0.00506 (inactive) | inactive | -3.35% (inactive)
19 | OCCOCCNc1ncnc2c1cnn2-c1ccccc1 | 472 | -2% (inactive) | -38.9% (inactive) | 162 | -0.85 | 1.86 | 0.161 | 16.8% (inactive) | -0.374 (inactive) | -1.3e-05 (inactive) | 0.00585 (inactive) | inactive | 0.488% (inactive)
20 | COc1cc(C2C(C#N)=C(N)Oc3cc(C)n(CCc4ccccc4)c(=O)c32)cc2c1OCO2 (stereo unspecified) | 331 | -2.4% (inactive) | -42.5% (inactive) | 165 | -0.617 | 1.54 | 1.26 | 11.4% (inactive) | -0.433 (inactive) | -0.000158 (inactive) | 0.00471 (inactive) | inactive | 11.9% (inactive)
21 | Cc1nn2c(-c3ccc(Cl)cc3)nnc2s1 | 551 | -6.5% (inactive) | -65.8% (inactive) | 86.3 | -0.293 | -0.329 | 0.206 | -6.06% (inactive) | -0.421 (inactive) | -1.1e-05 (inactive) | 0.00662 (inactive) | inactive | 17.4% (inactive)
22 | O/N=C1\CCc2cc(Cl)ccc21 | 384 | -4% (inactive) | -24.4% (inactive) | 101 | -3.01 | 0.785 | -0.837 | -0.159% (inactive) | -0.48 (inactive) | -0.000244 (inactive) | 0.0047 (inactive) | inactive | -12.6% (inactive)
23 | COc1cccc(C2/C(=C(/O)c3ccc(C)cc3)C(=O)C(=O)N2Cc2ccco2)c1 (stereo unspecified) | 552 | -6.3% (inactive) | -20% (inactive) | 123 | 0.537 | 0.655 | -1.35 | 4.72% (inactive) | -0.512 (inactive) | -5.6e-05 (inactive) | 0.00539 (inactive) | inactive | 15.2% (inactive)
24 | CCc1nc(SCc2cccnc2)c(C#N)cc1C | 594 | -3.5% (inactive) | -81.5% (inactive) | 176 | 0.241 | -0.223 | -1.08 | 2.46% (inactive) | -0.341 (inactive) | 8.2e-06 (inactive) | 0.00538 (inactive) | inactive | 50.3% (active)
25 | Cc1ccc(OCC(=O)NCC(=O)n2nc(C)cc2C)cc1 | 580 | -8% (inactive) | 13.1% (inactive) | 170 | -0.967 | -0.193 | 1.92 | -7.01% (inactive) | -0.382 (inactive) | -2.8e-05 (inactive) | 0.00489 (inactive) | inactive | -1.21% (inactive)
26 | CNc1ccccc1-c1nc2ccccc2n(C)c1=O | 545 | 1.8% (inactive) | -41.8% (inactive) | 154 | 0.495 | -0.326 | 0.207 | 14% (inactive) | -0.488 (inactive) | -7.9e-05 (inactive) | 0.00346 (inactive) | active; weak signal in gallbladder and intestine | 16% (inactive)
27 | COc1cccc(C2/C(=C(/O)c3cnn(-c4ccccc4)c3C)C(=O)C(=O)N2CCN(C)C)c1 (stereo unspecified) | 510 | -2.9% (inactive) | -176% (inactive) | 132 | 0.354 | -0.911 | 0.0449 | -8.76% (inactive) | -0.551 (inactive) | -7.2e-05 (inactive) | 0.00551 (inactive) | inactive | 7.34% (inactive)
